Data: ChEMBL document CHEMBL1159047, “Synthesis and biological evaluation of antitumour-active betulin derivatives” (Bioorg Med Chem, 2010)
Active and inactive are the calls of the source.

How the values were obtained:
518A2 = assay: Growth inhibition of human 518A2 cells at 30 uM after 96 hrs by SRB assay; assay type: functional, cell-based
In short: (§1)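 Same SRB set-up: RPMI 1640 with 10% FBS at 37 °C, 5% CO2, and a 96 h exposure starting 24 h after seeding (DMSO or DMF ≤0.5% final). Percent viable cells relative to untreated controls is read at 30 µM, the top concentration of the 0–30 µM dilution series. Cells were fixed with TCA, stained with SRB and read at 570 nm; ≥3 independent experiments.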

A-431 = assay: Growth inhibition of human A431 cells at 30 uM after 96 hrs by SRB assay; assay type: functional, cell-based; in short: as §1
A253 = assay: Growth inhibition of human A253 cells at 30 uM after 96 hrs by SRB assay; assay type: functional, cell-based; in short: as §1
FaDu = assay: Growth inhibition of human FADU cells at 30 uM after 96 hrs by SRB assay; assay type: functional, cell-based; in short: as §1
A549 = assay: Growth inhibition of human A549 cells at 30 uM after 96 hrs by SRB assay; assay type: functional, cell-based; in short: as §1
A2780 = assay: Growth inhibition of human A2780 cells at 30 uM after 96 hrs by SRB assay; assay type: functional, cell-based; in short: as §1
DLD-1 = assay: Growth inhibition of human DLD1 cells at 30 uM after 96 hrs by SRB assay; assay type: functional, cell-based; in short: as §1
HCT-8 = assay: Growth inhibition of human HCT8 cells at 30 uM after 96 hrs by SRB assay; assay type: functional, cell-based; in short: as §1
HCT-116 = assay: Growth inhibition of human HCT116 cells at 30 uM after 96 hrs by SRB assay; assay type: functional, cell-based; in short: as §1
HT-29 = assay: Growth inhibition of human HT-29 cells at 30 uM after 96 hrs by SRB assay; assay type: functional, cell-based; in short: as §1
SW480 = assay: Growth inhibition of human SW480 cells at 30 uM after 96 hrs by SRB assay; assay type: functional, cell-based; in short: as §1
8505C = assay: Growth inhibition of human 8505C cells at 30 uM after 96 hrs by SRB assay; assay type: functional, cell-based; in short: as §1
SW-1736 = assay: Growth inhibition of human SW1736 cells at 30 uM after 96 hrs by SRB assay; assay type: functional, cell-based; in short: as §1
Homo sapiens = species on record: Homo sapiens; assay: Growth inhibition of human Liposarcoma cells at 30 uM after 96 hrs by SRB assay; assay type: functional; in short: as §1

Measured: growth inhibition (GI)

C=C(C)[C@@H]1CC[C@]2([C@H](O)CC(=O)OCC)CC[C@]3(C)[C@H](CC[C@@H]4[C@@]5(C)CC[C@H](OC)C(C)(C)[C@@H]5CC[C@]43C)[C@@H]12
inactive: 518A2 | A-431 | A253 | FaDu | A549 | A2780 | DLD-1 | HCT-8 | HCT-116 | HT-29 | SW480 | 8505C | SW-1736 | Homo sapiens
